The results in this text go back to PubChem BioAssay AID617 (SRMLSC, 2007).

SMILES strings stand for the structures.

As usually defined, the IC50 is the concentration at which inhibition is half-maximal.

The assay concerns E. coli BW25113 ΔtolC growth inhibition, OD615. The assay can be described thus: growth inhibitors of E. coli tolC mutant, dose response, strain BW25113 ΔtolC::kan (AID 617). In outline:
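System: E. coli BW25113 ΔtolC::kan bacteria. Amount: 1:1000 diluted subculture inoculum. Medium: LB broth supplemented with kanamycin at 50 µg/mL. Compound dosing: serial dilution series of compound. Schedule: 20 h exposure at 37 °C. Detection: OD615. Measure: IC50 of bacterial growth inhibition. Benchmarks: chloramphenicol control, 30 µM final.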
With `O=C(Nc1nc(-c2ccccn2)cs1)C1COc2ccccc2O1` (stereo unspecified), the IC50 is 0.97 µM.
Take `COc1ccc(-c2csc(NCc3ccco3)n2)cc1C`: the IC50 is 23.2 µM.
For the compound `CCOc1ccc2[nH]c3c(N4CCN(c5ccccn5)CC4)ncnc3c2c1`, the IC50 is 12.2 µM.
For the compound `O=C(O)CCCC(=O)N1CCc2cc(S(=O)(=O)N3CCc4ccccc43)ccc21`, the concentration for half-maximal inhibition (IC50) was 10.7 µM.
In the case of `O=C(N1CCN(c2ccccc2F)CC1)C12CC3CC(CC(C3)C1)C2` it was 18.6 µM; in that of `CCN(CCNC(=O)C1CCN(Cc2nc(-c3cccc(Cl)c3)oc2C)CC1)c1ccccc1`, 8.04 µM; in that of `O=C(Cc1ccc(Br)cc1)c1ccc(O)cc1O`, 7.26 µM.
The value for `O=C(CSc1nnnn1C1CCCCC1)Nc1cccc(NC(=O)c2ccco2)c1` was 15.5 µM.
For the compound `COc1cc(/C=C(/C#N)c2ccc(F)cc2)ccc1OCc1ccc(C(=O)O)o1`, the IC50 is 4.94 µM.
In the case of `Cc1cc(NC(=O)Cn2nnc3sc4c(c3c2=O)CCC(C(C)(C)C)C4)no1` (stereo unspecified) it was 7.77 µM; in that of `OC(c1cccc(OCc2ccccc2)c1)c1nnc(-c2ccccc2)o1` (stereo unspecified), 72.1 µM.
Consider `COC(=O)c1[nH]c2cccc(OC)c2c1NC(=O)CN1CC2(C)CC1CC(C)(C)C2` (stereo unspecified), for which the IC50 is 38.8 µM.
With `Cc1ccc(C(=O)Nc2nc(COc3ccccc3)cs2)s1`, the IC50 is 101 µM.
For `COc1ccc(-c2[nH]ncc2-c2ccc(Cl)cc2)c(O)c1`, the IC50 was 4.52 µM.
On to `CC(C)c1ccc(-c2noc(C3CCCN(C(=O)c4ccc(F)cc4F)C3)n2)cc1` (stereo unspecified), for which the IC50 was 17.9 µM.
`O=C(Nc1cccc(-c2nnc(-c3ccccc3)o2)c1)c1ccc(Br)o1`: the IC50 was 5.69 µM.
For `CN(Cc1ccccc1)C(=O)CSc1nc2ccccc2c(=O)n1Cc1ccco1`, the IC50 was 10.7 µM.
Consider `Cc1ccc(C)c(Cn2c(CN(C)Cc3ccccc3)nc3c2c(=O)n(C)c(=O)n3C)c1`, for which the IC50 was 14.2 µM.
As for `CC(C)(C)C(=O)Cn1c(=N)n(Cc2ccccc2)c2ccccc21`, the IC50 was 17.2 µM.
The value for `Cc1cc(NS(=O)(=O)c2ccc(NC(=O)COc3ccccc3C(C)C)cc2)no1` was 16.5 µM; that for `O=C1c2ccccc2C(O)(Cc2ccccc2)N1C1CCCCC1` (stereo unspecified) was 11.5 µM; that for `CC(=O)c1ccccc1OCC(O)CN1CCN(C(c2ccccc2)c2ccccc2)CC1` (stereo unspecified) was 14.1 µM.
In the case of `CO[C@@]1(NC(=O)Cc2cccs2)C(=O)N2C(C(=O)O)=C(COC(N)=O)CS[C@@H]21`, the IC50 is 2 µM.
Take `CCn1c(C(=O)OC)cc2c1ccn2-c1ccc(F)cc1`: the IC50 is 17.2 µM.
Turning to `CC(O)c1c(OCc2ccccc2)ncnc1OCc1ccccc1` (stereo unspecified), the IC50 was 10.7 µM.
Consider `CN(c1ccccc1C(=O)Nc1ccc(S(=O)(=O)N2CCCCC2)cc1)S(C)(=O)=O`, for which the concentration for half-maximal inhibition (IC50) is 7.39 µM.
As to `Fc1cccc2sc(Nc3nnc(-c4ccco4)o3)nc12`, the IC50 is 2.84 µM.
Regarding `CCCC1=C(C(=O)OCC)C(c2cc(Cl)cc(OC)c2OCC(=O)OCC)NC(=O)N1` (stereo unspecified), the IC50 is 24.5 µM.
Take `Fc1ccc(C(c2ccc(F)cc2)N2CCN(C/C=C/c3ccccc3)CC2)cc1`: the IC50 was 9.08 µM.
With `COc1ccc(-c2noc(C)c2-c2ccc3ccccc3n2)c(O)c1`, the IC50 is 8.91 µM.
Turning to `COC(=O)c1[nH]c2ccc(C)cc2c1NS(=O)(=O)c1ccc(F)cc1`, the IC50 was 6.58 µM.
As for `CSc1ncc(Cl)c(C(=O)C(C#N)c2nc3c(C)cc(C)cc3c(=O)[nH]2)n1` (stereo unspecified), the IC50 was 3.28 µM.
For `O=C(Nc1nnc(-c2ccccc2)o1)c1ccc(Cl)cc1`, the IC50 is 0.17 µM.
In the case of `CCCCOn1c(C)c(C(=O)OCC)c2c3nonc3ccc21` it was 18.4 µM.
On to `CCc1ccccc1N(CC)C(=O)CCc1nc(-c2ccc(C)cc2)no1`, for which the IC50 is 11.2 µM.
With `Cc1ccc(O)c(-c2cc3ccccc3[nH]2)c1`, the IC50 is 11.7 µM.
In the case of `CCCCNc1cc(C)nc(NCc2ccccc2)n1`, the IC50 is 7.8 µM.
In the case of `Cc1cccc(Cn2c(=O)n(Cc3ccco3)c(=O)c3ccccc32)c1` it was 6.71 µM; in that of `O=C(Nc1ccc(Cl)cc1)NC1CCCC1Cc1ccco1` (stereo unspecified), 3.63 µM; in that of `N#Cc1nc(Cc2cccc3ccccc23)oc1NCc1ccc(F)cc1`, 11.7 µM.
Regarding `CN(c1ccccc1)S(=O)(=O)c1ccc(C(=O)Nc2nnc(-c3ccc(F)cc3)o2)cc1`, the IC50 was 0.21 µM.
For `O=C1c2[nH]nc(-c3ccccc3O)c2C(c2cccc(Cl)c2)N1CC1CCCO1` (stereo unspecified), the IC50 was 4.35 µM.
Consider `Cc1cc(=O)[nH]c(-n2nc(C)cc2C)n1`, for which the IC50 is 6.56 µM.
As to `COC(=O)c1cc(CSc2nc3ccc(C)cc3[nH]2)oc1C`, the IC50 was 13.8 µM.
Turning to `CCCc1nc2ccccc2c(=O)n1NC(=O)c1c(O)c2ccccc2[nH]c1=O`, the IC50 is 5.73 µM.
Turning to `CCn1c(Cn2nnc(-c3ccccc3)n2)nnc1SCc1ccc(Cl)c(Cl)c1`, the IC50 is 7.77 µM.
In the case of `O=C(Nc1cnn(Cc2ccc(Cl)cc2Cl)c1)c1noc2c1CCCC2` it was 8.39 µM.
With `CC1CCC2C(C1)c1sc(=O)[nH]c1SC2(C)C` (stereo unspecified), the IC50 was 7.77 µM.
In the case of `COc1ccc(S(=O)(=O)C(C#N)c2nc3ccccc3nc2N2CCCC(C)C2)cc1` (stereo unspecified) it was 6.97 µM; in that of `CC1CCN(c2oc(-c3ccccc3F)nc2C#N)CC1`, 19.2 µM.
`O=c1c2ccccc2nc(SCc2cn3ccsc3n2)n1-c1ccccc1F`: the IC50 was 23.3 µM.
For the compound `Cc1ccc(S(=O)(=O)N(Cc2ccc(F)cc2)Cc2ccco2)cc1`, the IC50 was 7.01 µM.
For `O=C(COc1ccccc1Br)c1ccc(O)cc1O`, the IC50 was 13.1 µM.
As for `CN(Cc1ccccc1)c1ncnc2c1cnn2-c1ccccc1`, the IC50 is 12.7 µM.
Turning to `COC(=O)c1[nH]c2ccccc2c1NC(=O)CN1CCN(c2cccc(OC)c2)C(C)C1` (stereo unspecified), the IC50 is 18.6 µM.
With `CCCc1cc(C(=O)N2CCN(c3ccccc3C)CC2)cs1`, the IC50 is 8.52 µM.
Turning to `O=C(c1ccc(COc2ccc3c(c2)CCC3)o1)N1CCN(c2ccccc2)CC1`, the IC50 is 10.7 µM.
As to `CCCCOc1[nH]c2nc(-c3ccco3)n(Cc3ccco3)c(=N)c2c1C#N`, the IC50 is 12 µM.
As for `O=C(Nc1ccc(N2CCN(C(=O)c3ccco3)CC2)c(Cl)c1)c1cccs1`, the IC50 is 12.3 µM.
With `Clc1ccc2[nH]c3c(c2c1)CCc1cn[nH]c1-3`, the IC50 is 6.49 µM.
With `CC1=C(C(=O)OC2CCCC2)C(c2ccc(C)o2)C2=C(CC(c3cccs3)CC2=O)N1` (stereo unspecified), the IC50 was 11.2 µM.
In the case of `O=C(CCCSc1nc(-c2ccco2)cc(C(F)(F)F)n1)Nc1ccc2c(c1)OCO2` it was 4.61 µM; in that of `CC1CC(C)CN(C(=O)CSc2nnc(-c3ccc(Cl)s3)o2)C1` (stereo unspecified), 17.4 µM.
Take `Cc1cc(OCCCC(=O)N2CCCCC2)cc(C)c1Cl`: the IC50 is 28.2 µM.
The value for `COC(=O)c1sccc1NC(=O)c1ccc(Cl)s1` was 4.02 µM.
Turning to `CC(C)Cn1c(=O)c(C(=O)Nc2ccncc2)c(O)c2ccccc21`, the IC50 is 3.34 µM.
Take `CC(C)(C)N1C(=O)Cc2c1nc(N)c1c(N)nc(N3CCCCC3CO)c(C#N)c21` (stereo unspecified): the IC50 is 6.59 µM.
For `Cc1ccccc1CSc1nc2n(n1)C(c1cccs1)C1=C(CCCC1=O)N2` (stereo unspecified), the IC50 was 8.42 µM.
In the case of `Cn1c(=O)n(CCc2ccccc2)c(=O)c2c1nc1n2CCCN1CCc1ccccc1`, the IC50 was 10.5 µM.
With `O=S(=O)(Nc1cccc2ncccc12)c1cccs1`, the IC50 was 5.24 µM.
In the case of `O=C(Nc1nnc(C2CC2)s1)c1cc(-c2ccccc2)nn1-c1ccccc1` it was 6.41 µM; in that of `Cc1ccc(-c2csc3ncn(-n4c(C)ccc4C)c(=O)c23)o1`, 14.9 µM.
In the case of `COc1ccccc1C1SCCN1S(=O)(=O)c1cccc(C(F)(F)F)c1` (stereo unspecified), the IC50 was 16.4 µM.
As for `CCn1c2ccccc2c2cc(C3C(C#N)=C(N)Oc4n[nH]c(COC)c43)ccc21` (stereo unspecified), the IC50 is 22.7 µM.
The value for `Cc1cc2c(cc(C(=O)OCC(=O)NCc3cccs3)n2C(C)C)o1` was 25 µM.
Take `CC1=C(C(=O)OC(C)C)C(c2c[nH]c3ccccc23)n2ncnc2N1` (stereo unspecified): the IC50 was 6.11 µM.
In the case of `Cc1ccc2[nH]c(=O)c(CN(Cc3ccc4c(c3)OCO4)Cc3nnnn3C3CCCC3)cc2c1`, the IC50 is 42.3 µM.
In the case of `Cc1cccc(N2CCN(C(=O)c3ccc(NS(=O)(=O)c4c(C)noc4C)cc3)CC2)c1C` it was 16.2 µM; in that of `CCCOc1ccc2oc(=O)c3c(c2c1)CCCN3C(=O)CN1CCc2ccccc2C1`, 14.1 µM.
`O=C(c1ccco1)N1CCN(c2c(-c3ccccc3)c3cc(Cl)ccc3[nH]c2=O)CC1`: the IC50 is 24 µM.
Consider `O=c1[nH]c(NCCCO)nc2c1C1(CCCC1)Cc1ccccc1-2`, for which the IC50 is 8.77 µM.
As for `CCCCN(CCCNC(=O)CN1C(=O)COc2ccccc21)c1ccccc1`, the IC50 was 38.9 µM.
On to `Cc1cc(C)cc(-n2ccnc2SCC(=O)Nc2ccc3c(c2)OCCO3)c1`, for which the IC50 was 28.1 µM.
For `Cc1cc(NC(=O)COC(=O)C(Nc2ccc(C(F)(F)F)cc2Cl)C(C)C)no1` (stereo unspecified), the IC50 was 5.37 µM.
For the compound `N#C/C(=C\c1ccc[nH]1)Sc1nc2ccccc2s1`, the IC50 is 4.28 µM.
In the case of `CCOC(=O)c1cnc(-n2nc(C)cc2C)nc1N(CC)CC`, the IC50 is 12.3 µM.
In the case of `COc1ccc(CCN2C(=O)c3[nH]nc(-c4ccccc4O)c3C2c2ccc(C)cc2)cc1OC` (stereo unspecified) it was 13.8 µM; in that of `COC(=O)c1c(C)oc2ccc(OC(=O)c3cccs3)cc12`, 9.49 µM.
For the compound `COC(=O)c1ccc(C2c3c(n[nH]c3C)C(=O)N2c2ccc(C)cc2)cc1` (stereo unspecified), the IC50 was 4.38 µM.
As to `CN1CCN(c2c(F)cc3c(=O)c(C(=O)O)cn4c3c2SCC4)CC1`, the IC50 is 0.91 µM.
Regarding `CN(C)[C@@H]1C(=O)C(C(N)=O)=C(O)[C@@]2(O)C(=O)C3=C(O)c4c(O)ccc(Cl)c4[C@@H](O)[C@H]3C[C@@H]12`, the IC50 is < 0.2 µM.
The value for `O=C(c1cc(-c2ccccc2)on1)N1CCN(Cc2ccc3c(c2)OCO3)CC1` was 20.8 µM.
`COc1ccccc1-c1cc(C(=O)NCc2ccc(F)cc2)no1`: the IC50 is 9.85 µM.
In the case of `O=C1C2=C(Nc3ccccc3SC2c2ccco2)c2ccccc21` (stereo unspecified), the IC50 is < 0.2 µM.
For the compound `COc1ccc(CCNC(=O)c2cc3sc(Cl)cc3n2C)cc1OC`, the half-maximal inhibitory concentration (IC50) is 30.8 µM.
In the case of `CCOC(=O)c1c(-c2ccc(OC)cc2)oc2ccc(OC(=O)N(C)C)cc12`, the IC50 was 12.9 µM.
